Results on four molecules are retold here after ChEMBL document CHEMBL3872222, “Synthesis of novel curcuminoids accommodating a central β-enaminone motif and their impact on cell growth and oxidative stress” (Eur J Med Chem, 2016).

≈ marks a conversion by molar mass, not a printed value. Some results are limits rather than exact numbers.

A short description of series [1]: Solubility of the compound in serum-free DMEM assessed as compound concentration required for crystal formation measured after 1 day by microscopic analysis. The conditions noted are these: 24 h. Format: physicochemical. Summed up: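 Compound at 0, 0.5, 1, 5, 10, 25 and 50 μM in serum-free DMEM incubated 1 day at 37 °C, 10% CO2, then examined for crystal formation.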

A short description of series [2]: Antioxidant activity assessed as inhibition of DPPH radical activity at 1 uM measured after 30 mins under dark conditions by spectrophotometric analysis relative to control. It is filed as functional.
The nature of series [3]: Growth inhibition of CHOK1 cells assessed as mitochondrial activity measured after 72 hrs by MTT assay. As to conditions: Cricetulus griseus, CHO-K1, 72 h. It is filed as functional, cell-based. Summed up:
(§1)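 Seeded 20000 cells/well in DMEM+glutamax, NEAA, P/S, FBS; after 1 day treated 1, 5, 10, 25 μM in serum-free medium (DMSO under 0.1%) for 3 days. MTT (5 mg/ml in PBS) 2 h at 37 °C, 10% CO2 in dark; formazan dissolved in DMSO, absorbance 570 nm; triplicate; IC50 derived.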

Series [4] in a line: Antioxidant activity assessed as trolox equivalent of ferric ion reducing activity using Fe3+-TPTZ by measuring Fe2+-TPTZ formation after 4 mins by UV-vis spectrophotometry based FRAP assay. Format: functional. The procedure, abridged: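 FRAP reagent: 300 mM acetate buffer, 10 mM TPTZ in ethanol and 20 mM FeCl3 (in dilute HCl) combined 10:1:1, TPTZ and iron freshly made. Sample mixed 1:9 with reagent; absorbance 593 nm after 4 min. Expressed as trolox equivalents per μM from slope of linear plot versus analog concentration.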

Series [5] can be described thus: Growth inhibition of CHOK1 cells measured after 72 hrs by SRB assay. It is filed as functional, cell-based. As to conditions: Cricetulus griseus, CHO-K1, 72 h. The procedure, abridged: (§2)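 20000 cells/well treated after 1 day at 1, 5, 10, 25 μM, serum-free, for 3 days. Fixed with 50% TCA 1 h at 4 °C, stained 30 min with 0.4% sulforhodamine B in 1% acetic acid, rinsed with 1% acetic acid, dye dissolved in 10 mM Tris, absorbance 490 nm; triplicate; IC50 derived.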
(In general: Sulforhodamine B stains cellular protein and so reports cell mass.)

Series [6] is described as follows: Growth inhibition of human HT-29 cells measured after 72 hrs by SRB assay. Format: functional, cell-based. The conditions noted are these: HT-29, 72 h. The procedure, abridged:
as §2

Series [7] is described as follows: Growth inhibition of undifferentiated human Caco2 cells assessed as mitochondrial activity measured after 72 hrs by MTT assay. It is filed as functional, cell-based. The conditions noted are these: Caco-2, 72 h. Summed up:
as §1
(In general: Tetrazolium assays rely on reduction of a dye to a coloured formazan, in cell work by metabolically active cells.)

The nature of series [8]: Growth inhibition of undifferentiated human Caco2 cells measured after 72 hrs by SRB assay. It is filed as functional, cell-based. The conditions noted are these: Caco-2, 72 h. The procedure, abridged:
as §2

Series [9] is described as follows: Growth inhibition of differentiated human Caco2 cells assessed as mitochondrial activity measured after 72 hrs by MTT assay. Format: cell-based. As to conditions: Caco-2, 72 h. The procedure, abridged:
as §1

Series [10] can be described thus: Growth inhibition of differentiated human Caco2 cells measured after 72 hrs by SRB assay. It is filed as cell-based. As to conditions: Caco-2, 72 h. Summed up:
as §2

Series [11] in a line: Growth inhibition of human HT-29 cells assessed as mitochondrial activity measured after 72 hrs by MTT assay. As to conditions: HT-29, 72 h. Format: functional, cell-based. Summed up:
as §1

A short description of series [12]: Growth inhibition of human EAhy926 cells assessed as mitochondrial activity measured after 72 hrs by MTT assay. Format: cell-based. The conditions noted are these: EA.hy 926, 72 h. Summed up: as §1
Series [13] in a line: Growth inhibition of human EAhy926 cells measured after 72 hrs by SRB assay. Format: cell-based. As to conditions: EA.hy 926, 72 h. The procedure, abridged: as §2
In series [14] the test system is EA.hy 926. The series can be described thus: Effect on oxidative stress in human EAhy926 cells assessed as intracellular ROS level at 1 uM after overnight incubation by DCFH-DA staining based fluorescence assay relative to control. Format: functional. The procedure, abridged:
(§3)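 Cells grown in DMEM+glutamax, 1% NEAA, 1% P/S, 10% FBS; seeded 20000/well, treated at confluency overnight in serum-free medium, DMSO under 0.1% final. Loaded with 20 μM DCFH-DA 30 min at 37 °C, 10% CO2; washed, phenol red-free medium 1 h, then serum-free medium; fluorescence ex 485/em 535 nm. Percent of untreated; two-tailed unequal-variance t-test, n≥6.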

Series [15] concerns CHO. Put plainly: Effect on oxidative stress in CHO cells assessed as intracellular ROS level at 1 uM after overnight incubation by DCFH-DA staining based fluorescence assay relative to control. Format: functional, Cricetulus griseus. Summed up: as §3
Series [16] relates to CHO. Put plainly: Effect on oxidative stress in CHO cells assessed as intracellular ROS level at 10 uM after overnight incubation by DCFH-DA staining based fluorescence assay relative to control. Format: functional, Cricetulus griseus. Summed up: as §3
The test system of series [17] is Caco-2. The series can be described thus: Effect on oxidative stress in undifferentiated human Caco2 cells assessed as intracellular ROS level at 1 uM after overnight incubation by DCFH-DA staining based fluorescence assay relative to control. It is filed as functional. The procedure, abridged:
as §3

Series [18] has as its system Caco-2. Put plainly: Effect on oxidative stress in undifferentiated human Caco2 cells assessed as intracellular ROS level at 10 uM after overnight incubation by DCFH-DA staining based fluorescence assay relative to control. It is filed as functional. The procedure, abridged:
as §3

The test system of series [19] is HT-29. Put plainly: Effect on oxidative stress in human HT-29 cells assessed as intracellular ROS level at 1 uM after overnight incubation by DCFH-DA staining based fluorescence assay relative to control. It is filed as functional. Summed up: as §3
Series [20] concerns HT-29. Put plainly: Effect on oxidative stress in human HT-29 cells assessed as intracellular ROS level at 10 uM after overnight incubation by DCFH-DA staining based fluorescence assay relative to control. Format: functional. Summed up:
as §3

In series [21] the test system is EA.hy 926. The series can be described thus: Effect on oxidative stress in human EAhy926 cells assessed as intracellular ROS level at 10 uM after overnight incubation by DCFH-DA staining based fluorescence assay relative to control. Format: functional. The procedure, abridged: as §3

Usually solubility stands for the concentration that dissolves in the medium under given conditions. Broadly, the inhibition is the relative decrease from the control value, in per cent. The IC50 is the concentration that inhibits the measured activity by half.

As for `COc1cc(/C=C/C(=O)/C=C(/C=C/c2ccc(OC(C)=O)c(OC)c2)NCC(C)C)ccc1OC(C)=O`, the solubility in series [1] was 5 µM (≈ 2.54 µg/mL). Further, in series [2], the inhibition is 0%. For the same molecule, the IC50 in [3], in [5], in series [6], in series [7], in series [8] and in series [9] was > 25 µM each time. In addition, the IC50 in series [10], in series [11], in series [12] and in series [13] was > 25 µM in each case. The Activity in series [4] amounted to 0.04 µMequiv/µM; in the series on EA.hy 926 [14] it was 104%; in the series on CHO [15], 111%; with CHO [16] it was 111%; with Caco-2 [17], 96%; in the series on Caco-2 [18], 77%. In addition, the results for the Activity with HT-29 [19], with HT-29 [20] and in the series with EA.hy 926 [21] were 95%, 96% and 240%, respectively.

With `O=C(/C=C(/C=C/c1ccc(O)cc1)NC1CCCCC1)/C=C/c1ccc(O)cc1`, the solubility in series [1] was determined as 5 µM (≈ 1.95 µg/mL). Further, in series [2], the inhibition was 0.03%. Also, the IC50 in series [3] was 9.2 µM; in series [5] it was 11.6 µM; in [6], 5.9 µM; in series [7], 7.8 µM; in series [8], 6.9 µM; in series [9], > 25 µM. Further, the IC50 in [10] is > 25 µM; in [11], 4 µM; in series [12], 3.3 µM; in series [13], 4.2 µM. Besides, the Activity in series [4] was determined as 0.56 µMequiv/µM; in the series on EA.hy 926 [14], 129%; in the series with CHO [15] it was 111%; with CHO [16], 150%; with Caco-2 [17] it was 97%; in the series on Caco-2 [18], 82%. For the same molecule, the values for the Activity in the series on HT-29 [19], in the series on HT-29 [20] and in the series on EA.hy 926 [21] were 77%, 80% and 299%, respectively.

As to `CCCNC(=C\C(=O)/C=C/c1ccc(O)c(OC)c1)/C=C/c1ccc(O)c(OC)c1`, in [1], the solubility turned out to be 50 µM (≈ 20.5 µg/mL). In addition, the inhibition in series [2] is 0.1%. Besides, the IC50 in series [3] was > 25 µM; in [5] it was > 25 µM; in series [6], > 25 µM; in series [7], > 25 µM; in series [8], 22 µM; in series [9], > 25 µM. Moreover, the IC50 in series [10] was > 25 µM; in series [11], 22.7 µM; in series [12] it was > 25 µM; in series [13], > 25 µM. Moreover, the Activity is 0.87 µMequiv/µM in series [4]; 78% with EA.hy 926 [14]; 116% in the series with CHO [15]; 118% in the series with CHO [16]; 97% in the series with Caco-2 [17]; 88% with Caco-2 [18]. The Activity in the series with HT-29 [19] amounted to 88%; in the series on HT-29 [20], 92%; with EA.hy 926 [21], 141%.

For `CCC(C)NC(=C\C(=O)/C=C/c1ccc(O)cc1)/C=C/c1ccc(O)cc1` (centres undefined), in series [1], the solubility is 25 µM (≈ 9.09 µg/mL). In addition, the inhibition in series [2] worked out at 0.03%. Besides, the IC50 in series [3] was 13.1 µM; in series [5] it was 15.1 µM; in series [6], 15.6 µM; in [7], 9.4 µM; in [8] it was 5.8 µM; in [9], > 25 µM. Besides, the IC50 is > 25 µM in [10], 13 µM in [11], 22 µM in series [12] and > 25 µM in [13]. Also, the Activity amounted to 0.18 µMequiv/µM in series [4]; 99% with EA.hy 926 [14]; 104% in the series on CHO [15]; 111% in the series with CHO [16]; 102% with Caco-2 [17]; 102% in the series on Caco-2 [18]. Further, the Activity with HT-29 [19] stood at 76%; with HT-29 [20], 76%; in the series on EA.hy 926 [21], 414%.
